Measured values as given in ChEMBL document CHEMBL1124927, “Synthesis and structure-activity relationships of new 7-[3-(fluoromethyl)piperazinyl]- and -(fluorohomopiperazinyl)quinolone antibacterials” (1990).
≈ marks a conversion by molar mass, not a printed value.

Experiments:
Escherichia coli [1] = test: In vitro minimal inhibitory concentration against Escherichia coli #311 (Ec(B)); type: functional
How it was run: (§1)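 Agar dilution: two-fold serial drug dilutions in Mueller–Hinton agar; plates inoculated with 1–5 × 10⁴ CFU via Steers multiple inocula replicator; incubated 18 h at 35 °C. MIC = lowest concentration preventing macroscopic growth.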

Enterobacter cloacae [2] = test: (§2) In vitro minimal inhibitory concentration against Enterobacter cloacae VGH-84-39 (Et(c)); type: functional
Staphylococcus aureus [3] = test: In vitro minimal inhibitory concentration against Staphylococcus aureus ATCC 29213 (Sa(B)); type: functional; how it was run: as §1
Enterococcus faecalis [4] = test: In vitro minimal inhibitory concentration against Streptococcus faecalis UCI-85 (Sf(U)); type: functional; how it was run: as §1
Staphylococcus aureus [5] = test: In vitro minimal inhibitory concentration against Staphylococcus aureus Smith (MP) (Sa(A)); type: functional; how it was run: as §1
Escherichia coli [6] = test: In vitro minimal inhibitory concentration against Escherichia coli ATCC 25922 (Ec(A)); type: functional; how it was run: as §1
Pseudomonas aeruginosa = test: In vitro minimal inhibitory concentration against Pseudomonas aeruginosa 12-4-4 (Pa); type: functional; how it was run: as §1
Enterococcus faecalis [7] = test: In vitro minimal inhibitory concentration Streptococcus faecalis VGH-84 (Sf(V)); type: functional; how it was run: as §1
Morganella morganii = test: In vitro minimal inhibitory concentration against Morganella morganii CMC-84-39 (Mn); type: functional; how it was run: as §1
[8] = Ratio of ED50 value of (po/sc) was determined for Staphylococcus aureus Smith; type: functional
How it was run: (§3)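 Oral and subcutaneous ED50 values from ip-infected CD-1 female mice (treated 0.5 h post-infection, 2-fold doses in 0.2% aqueous agar, five mice/dose, 7-day survival, three pooled tests, probit analysis); ratio taken as po ED50 divided by sc ED50, as an index of absorption.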

Staphylococcus aureus [9] = test: Median effective dose against female mice infected with Staphylococcus aureus Smith after oral administration; type: functional
How it was run: (§4)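 CD-1 female mice (20 ± 2 g) infected ip with 0.5 mL standardized bacterial suspension (E. coli #311 in trypticase–soy broth; S. aureus Smith in 5% hog gastric mucin). Dosed 0.5 h post-infection, oral or subcutaneous, 2-fold dose increments in 0.5 mL 0.2% aqueous agar; five mice per dose. 7-day survival pooled from three tests; ED50 by probit analysis, 95% confidence limits.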

[10] = Ratio of ED50 value of (po/sc) was determined for Escherichia coli #311; type: functional; how it was run: as §3
Escherichia coli [11] = test: Median effective dose against female mice infected with Escherichia coli #311 after subcutaneous administration; type: functional; settings: sc; how it was run: as §4
Staphylococcus aureus [12] = test: Median effective dose against female mice infected with Staphylococcus aureus Smith after subcutaneous administration; type: functional; settings: sc; how it was run: as §4
Escherichia coli [13] = test: Median effective dose against female mice infected with Escherichia coli #311 after oral administration; type: functional; how it was run: as §4
Escherichia coli [14] = test: animal or person; settings: in Mus musculus, sc
Escherichia coli [15] = test: animal or person; settings: in Mus musculus, po
Enterobacter cloacae [16] = test: as §2; type: functional; how it was run: as §1; remark: listed apart in the source

SMILES	MIC (Escherichia coli [1]) [µg/mL]	MIC (Enterobacter cloacae [2]) [µg/mL]	MIC (Staphylococcus aureus [3]) [µg/mL]	MIC (Enterococcus faecalis [4]) [µg/mL]	MIC (Staphylococcus aureus [5]) [µg/mL]	MIC (Escherichia coli [6]) [µg/mL]	MIC (Pseudomonas aeruginosa) [µg/mL]	MIC (Enterococcus faecalis [7]) [µg/mL]	MIC (Morganella morganii) [µg/mL]	MIC (Enterobacter cloacae [16]) [µg/mL]	Ratio [8]	ED50 (Staphylococcus aureus [9]) [mg/kg]	Ratio [10]	ED50 (Escherichia coli [11]) [mg/kg]	ED50 (Staphylococcus aureus [12]) [mg/kg]	ED50 (Escherichia coli [13]; Escherichia coli, po) [mg/kg]	ED50 (Escherichia coli [13]) [mg/kg]	ED50 (Escherichia coli [14]) [mg/kg]	ED50 (Escherichia coli [15]) [mg/kg]
CCn1cc(C(=O)O)c(=O)c2cc(F)c(N3CCNC(C(F)F)C3)c(F)c21 (stereo not given)	0.5 (≈ 1.29 µM)	1 (≈ 2.58 µM)	0.25 (≈ 0.645 µM)	4 (≈ 10.3 µM)	0.12 (≈ 0.31 µM)	0.5 (≈ 1.29 µM)	32 (≈ 82.6 µM)	4 (≈ 10.3 µM)	1 (≈ 2.58 µM)	–	–	–	–	–	–	–	–	–	–
CCn1cc(C(=O)O)c(=O)c2cc(F)c(N3CCNC(CO)C3)cc21.Cl (stereo not given)	1	1	32	16	8	2	64	16	0.5	–	–	–	–	–	–	–	–	–	–
O=C(O)c1cn(C2CC2)c2cc(N3CCNCC(O)C3)c(F)cc2c1=O (stereo not given)	0.5 (≈ 1.38 µM)	0.25 (≈ 0.692 µM)	16 (≈ 44.3 µM)	16 (≈ 44.3 µM)	4 (≈ 11.1 µM)	0.25 (≈ 0.692 µM)	2 (≈ 5.53 µM)	16 (≈ 44.3 µM)	0.12 (≈ 0.332 µM)	–	–	–	–	–	–	–	–	–	–
CCn1cc(C(=O)O)c(=O)c2cc(F)c(N3CCNC(CF)C3)cc21 (stereo not given)	≤ 0.12	0.12 (≈ 0.342 µM)	0.25 (≈ 0.712 µM)	4 (≈ 11.4 µM)	≤ 0.12	0.12 (≈ 0.342 µM)	32 (≈ 91.1 µM)	2 (≈ 5.69 µM)	0.12 (≈ 0.342 µM)	–	2.3	6	1	3	2.6	–	2.8	–	–
O=C(O)c1cn(C2CC2)c2cc(N3CCNCC3)c(F)cc2c1=O [CIPROFLOXACIN]	≤ 0.015	–	1 (≈ 3.02 µM)	1 (≈ 3.02 µM)	0.25 (≈ 0.754 µM)	≤ 0.015	–	1 (≈ 3.02 µM)	0.015 (≈ 0.0453 µM)	–	–	3.8	–	–	0.69	–	–	0.07	0.49
O=C(O)c1cn(-c2ccc(F)cc2)c2cc(N3CCNC(CF)C3)c(F)cc2c1=O (stereo not given)	0.25 (≈ 0.599 µM)	–	0.5 (≈ 1.2 µM)	4 (≈ 9.58 µM)	0.25 (≈ 0.599 µM)	0.25 (≈ 0.599 µM)	8 (≈ 19.2 µM)	4 (≈ 9.58 µM)	1 (≈ 2.4 µM)	0.25 (≈ 0.599 µM)	–	–	–	–	–	–	–	–	–

Second part, led by results:

MIC (Escherichia coli [1]) [µg/mL]	MIC (Enterobacter cloacae [2]) [µg/mL]	MIC (Staphylococcus aureus [3]) [µg/mL]	MIC (Enterococcus faecalis [4]) [µg/mL]	MIC (Staphylococcus aureus [5]) [µg/mL]	MIC (Escherichia coli [6]) [µg/mL]	MIC (Pseudomonas aeruginosa) [µg/mL]	MIC (Enterococcus faecalis [7]) [µg/mL]	MIC (Morganella morganii) [µg/mL]	MIC (Enterobacter cloacae [16]) [µg/mL]	SMILES	Ratio [8]	ED50 (Staphylococcus aureus [9]) [mg/kg]	Ratio [10]	ED50 (Escherichia coli [11]) [mg/kg]	ED50 (Staphylococcus aureus [12]) [mg/kg]	ED50 (Escherichia coli [13]; Escherichia coli, po) [mg/kg]	ED50 (Escherichia coli [13]) [mg/kg]	ED50 (Escherichia coli [14]) [mg/kg]	ED50 (Escherichia coli [15]) [mg/kg]
0.03 (≈ 0.0826 µM)	0.12 (≈ 0.33 µM)	0.25 (≈ 0.688 µM)	2 (≈ 5.5 µM)	0.12 (≈ 0.33 µM)	0.06 (≈ 0.165 µM)	2 (≈ 5.5 µM)	1 (≈ 2.75 µM)	0.12 (≈ 0.33 µM)	–	O=C(O)c1cn(C2CC2)c2cc(N3CCNC(CF)C3)c(F)cc2c1=O (stereo not given)	3	2.8	2	0.6	0.94	1.2	–	–	–
≤ 0.015	0.015 (≈ 0.0434 µM)	0.5 (≈ 1.45 µM)	2 (≈ 5.79 µM)	0.12 (≈ 0.347 µM)	≤ 0.015	0.25 (≈ 0.724 µM)	1 (≈ 2.9 µM)	0.03 (≈ 0.0869 µM)	–	CC1CN(c2cc3c(cc2F)c(=O)c(C(=O)O)cn3C2CC2)CCN1 (stereo not given)	3.9	2.4	4.7	0.09	0.61	0.42	–	–	–
0.03 (≈ 0.0826 µM)	0.06 (≈ 0.165 µM)	1 (≈ 2.75 µM)	4 (≈ 11 µM)	0.25 (≈ 0.688 µM)	0.03 (≈ 0.0826 µM)	2 (≈ 5.5 µM)	4 (≈ 11 µM)	0.06 (≈ 0.165 µM)	–	O=C(O)c1cn(C2CC2)c2cc(N3CCNCC(F)C3)c(F)cc2c1=O (stereo not given)	–	–	–	–	–	–	–	–	–
0.03 (≈ 0.0869 µM)	0.03 (≈ 0.0869 µM)	2 (≈ 5.79 µM)	2 (≈ 5.79 µM)	0.25 (≈ 0.724 µM)	0.03 (≈ 0.0869 µM)	1 (≈ 2.9 µM)	1 (≈ 2.9 µM)	0.03 (≈ 0.0869 µM)	–	O=C(O)c1cn(C2CC2)c2cc(N3CCCNCC3)c(F)cc2c1=O	–	–	–	–	–	–	–	–	–
